ChEMBL document CHEMBL1140069, “In vitro antifungal activity of polyfunctionalized 2-(hetero)arylquinolines prepared through imino Diels-Alder reactions” (2008)
In brackets after ≈: the same amount, converted by molar mass. One block for each molecule: values may come before it.

Experiments:
Format in all cases: functional
[1] = tested on: Cryptococcus neoformans; test: Antimicrobial activity against Cryptococcus neoformans IM 972724 isolate at 12.5 ug/ml after 48 hrs
Procedure, shortened: (§1)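 Clinical Cryptococcus isolates kept on Sabouraud-dextrose agar slopes; inoculum 1–5 × 10³ CFU/mL. Quinoline DMSO stocks were diluted in RPMI-1640 to final 100–6.25 µg/mL, with DMSO ≤2%. An equal volume of inoculum was added (200 µL per well). Run in triplicate.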

[2] = tested on: Cryptococcus neoformans; test: Antimicrobial activity against Cryptococcus neoformans IM 983040 isolate at 12.5 ug/ml after 48 hrs; procedure, shortened: as §1
[3] = tested on: Candida albicans; test: Antimicrobial activity against Candida albicans ATCC 10231 at 50 ug/ml after 24 hrs; conditions: ATCC 10231, 24 h
Procedure, shortened: (§2)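 Growth-inhibition microplate test. Strains are grown on Sabouraud-chloramphenicol agar for 48 h at 30 °C, and inoculum is added to RPMI-1640 containing compound at a final 100–6.25, with DMSO ≤2%. Each strain has a growth control (same DMSO, no compound) and a sterility control.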

[4] = tested on: Cryptococcus neoformans; test: Antimicrobial activity against Cryptococcus neoformans IM 042074 isolate at 25 ug/ml after 48 hrs
Procedure, shortened: (§3)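 Percent growth inhibition in 96-well microplates. Compound stocks in DMSO (≤2%) were diluted in RPMI-1640 to final 100–6.25 µg/mL, and 100 µL inoculum was added (final 200 µL). Controls were a growth well (inoculum with matching DMSO, no compound) and a sterility well (no inoculum). Inhibition was calculated against growth and sterility wells.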

[5] = tested on: Cryptococcus neoformans; test: Antimicrobial activity against Cryptococcus neoformans ATCC 32264 at 100 ug/ml after 48 hrs; conditions: ATCC 32264, 48 h; procedure, shortened: as §3
[6] = tested on: Cryptococcus neoformans; test: Antimicrobial activity against Cryptococcus neoformans IM 972751 isolate at 25 ug/ml after 48 hrs; procedure, shortened: as §1
[7] = tested on: Candida albicans; test: Antimicrobial activity against Candida albicans ATCC 10231 at 25 ug/ml after 24 hrs; conditions: ATCC 10231, 24 h; procedure, shortened: as §2
[8] = tested on: Cryptococcus neoformans; test: Antimicrobial activity against Cryptococcus neoformans IM 031631 isolate at 100 ug/ml after 48 hrs; procedure, shortened: as §3
[9] = tested on: Cryptococcus neoformans; test: Antimicrobial activity against Cryptococcus neoformans IM 972751 isolate at 100 ug/ml after 48 hrs; procedure, shortened: as §1
[10] = tested on: Cryptococcus neoformans; test: Antimicrobial activity against Cryptococcus neoformans IM 031706 isolate at 25 ug/ml after 48 hrs; procedure, shortened: as §3
[11] = tested on: Cryptococcus neoformans; test: Antimicrobial activity against Cryptococcus neoformans IM 983040 isolate at 100 ug/ml after 48 hrs; procedure, shortened: as §1
[12] = tested on: Cryptococcus neoformans; test: Antimicrobial activity against Cryptococcus neoformans IM 972724 isolate at 100 ug/ml after 48 hrs; procedure, shortened: as §1
[13] = tested on: Cryptococcus neoformans; test: Antimicrobial activity against Cryptococcus neoformans IM 983036 isolate at 25 ug/ml after 48 hrs; procedure, shortened: as §1
[14] = tested on: Cryptococcus neoformans; test: Antimicrobial activity against Cryptococcus neoformans IM 983040 isolate at 6.25 ug/ml after 48 hrs; procedure, shortened: as §1
[15] = tested on: Cryptococcus neoformans; test: Antimicrobial activity against Cryptococcus neoformans IM 031706 isolate at 100 ug/ml after 48 hrs; procedure, shortened: as §3
[16] = tested on: Cryptococcus neoformans; test: Antimicrobial activity against Cryptococcus neoformans IM 961951 isolate at 12.5 ug/ml after 48 hrs; procedure, shortened: as §3
[17] = tested on: Cryptococcus neoformans; test: Antimicrobial activity against Cryptococcus neoformans IM 052470 isolate at 12.5 ug/ml after 48 hrs; procedure, shortened: as §3
[18] = tested on: Cryptococcus neoformans; test: Antimicrobial activity against Cryptococcus neoformans IM 00319 isolate at 25 ug/ml after 48 hrs; procedure, shortened: as §3
[19] = tested on: Cryptococcus neoformans; test: Antimicrobial activity against Cryptococcus neoformans IM 031706 isolate at 12.5 ug/ml after 48 hrs; procedure, shortened: as §3
[20] = tested on: Cryptococcus neoformans; test: Antimicrobial activity against Cryptococcus neoformans IM 961951 isolate at 50 ug/ml after 48 hrs; procedure, shortened: as §1
[21] = tested on: Cryptococcus neoformans; test: Antimicrobial activity against Cryptococcus neoformans IM 972751 isolate at 12.5 ug/ml after 48 hrs; procedure, shortened: as §1
[22] = tested on: Cryptococcus neoformans; test: Antimicrobial activity against Cryptococcus neoformans IM 961951 isolate at 6.25 ug/ml after 48 hrs; procedure, shortened: as §1
[23] = tested on: Candida albicans; test: Antimicrobial activity against Candida albicans ATCC 10231 at 6.25 ug/ml after 24 hrs; conditions: ATCC 10231, 24 h; procedure, shortened: as §2
[24] = tested on: Cryptococcus neoformans; test: Antimicrobial activity against Cryptococcus neoformans IM 052470 isolate at 6.25 ug/ml after 48 hrs; procedure, shortened: as §3
[25] = tested on: Cryptococcus neoformans; test: Antimicrobial activity against Cryptococcus neoformans IM 042074 isolate at 50 ug/ml after 48 hrs; procedure, shortened: as §3
[26] = tested on: Cryptococcus neoformans; test: Antimicrobial activity against Cryptococcus neoformans IM 983036 isolate at 100 ug/ml after 48 hrs; procedure, shortened: as §1
[27] = tested on: Cryptococcus neoformans; test: Antimicrobial activity against Cryptococcus neoformans IM 972724 isolate at 50 ug/ml after 48 hrs; procedure, shortened: as §1
[28] = tested on: Cryptococcus neoformans; test: Antimicrobial activity against Cryptococcus neoformans IM 052470 isolate at 25 ug/ml after 48 hrs; procedure, shortened: as §3
[29] = tested on: Cryptococcus neoformans; test: Antimicrobial activity against Cryptococcus neoformans ATCC 32264 at 50 ug/ml after 48 hrs; conditions: ATCC 32264, 48 h; procedure, shortened: as §3
[30] = tested on: Aspergillus fumigatus; test: Antifungal activity against Aspergillus fumigatus ATTC 26934 after 48 hrs by broth microdilution technique
Procedure, shortened: (§4)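 CLSI broth microdilution: M-27 A2 for yeasts and M-38 A for filamentous fungi. Medium is RPMI-1640 buffered to pH 7.0 with MOPS. Compound is diluted twofold from 250 to 0.98, final DMSO ≤2%. Inoculum is 1–5 × 10³ CFU/mL. Plates are incubated at 35 °C in a moist, dark chamber and read visually at 48 h. MIC100 is the lowest concentration giving total growth inhibition versus drug-free control.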

[31] = tested on: Cryptococcus neoformans; test: Antimicrobial activity against Cryptococcus neoformans ATCC 32264 at 12.5 ug/ml after 48 hrs; conditions: ATCC 32264, 48 h; procedure, shortened: as §3
[32] = tested on: Cryptococcus neoformans; test: Antimicrobial activity against Cryptococcus neoformans IM 00319 isolate at 6.25 ug/ml after 48 hrs; procedure, shortened: as §3
[33] = tested on: Cryptococcus neoformans; test: Antimicrobial activity against Cryptococcus neoformans IM 00319 isolate at 50 ug/ml after 48 hrs; procedure, shortened: as §3
[34] = tested on: Cryptococcus neoformans; test: Antimicrobial activity against Cryptococcus neoformans IM 972724 isolate at 6.25 ug/ml after 48 hrs; procedure, shortened: as §1
[35] = tested on: Cryptococcus neoformans; test: Antimicrobial activity against Cryptococcus neoformans IM 972724 isolate at 25 ug/ml after 48 hrs; procedure, shortened: as §1
[36] = tested on: Candida albicans; test: Antimicrobial activity against Candida albicans ATCC 10231 at 12.5 ug/ml after 24 hrs; conditions: ATCC 10231, 24 h; procedure, shortened: as §2
[37] = tested on: Cryptococcus neoformans; test: Antimicrobial activity against Cryptococcus neoformans IM 052470 isolate at 50 ug/ml after 48 hrs; procedure, shortened: as §3
[38] = tested on: Cryptococcus neoformans; test: Antimicrobial activity against Cryptococcus neoformans IM 983040 isolate at 25 ug/ml after 48 hrs; procedure, shortened: as §1
[39] = tested on: Cryptococcus neoformans; test: Antimicrobial activity against Cryptococcus neoformans IM 031631 isolate at 12.5 ug/ml after 48 hrs; procedure, shortened: as §3
[40] = tested on: Cryptococcus neoformans; test: Antimicrobial activity against Cryptococcus neoformans IM 983036 isolate at 12.5 ug/ml after 48 hrs; procedure, shortened: as §1
[41] = tested on: Candida albicans; test: Antifungal activity against Candida albicans ATCC 10231 after 48 hrs by broth microdilution technique; conditions: ATCC 10231, 48 h; procedure, shortened: as §4
[42] = tested on: Trichophyton mentagrophytes; test: Antifungal activity against Trichophyton mentagrophytes ATCC 9972 after 48 hrs by broth microdilution technique; conditions: ATCC 9972, 48 h; procedure, shortened: as §4
[43] = tested on: Aspergillus flavus; test: Antifungal activity against Aspergillus flavus ATCC 9170 after 48 hrs by broth microdilution technique; conditions: ATCC 9170, 48 h; procedure, shortened: as §4

- MIC [30]: 50 µg/mL (≈ 227 µM)
- MIC [41]: 100 µg/mL (≈ 454 µM)
- MIC [42]: 25 µg/mL (≈ 113 µM)
- MIC [43]: 100 µg/mL (≈ 454 µM)
SMILES: Cc1cc(-c2ccncc2)nc2ccccc12
- inhibition at 12.5 µg/mL [1]: 0%
- inhibition at 12.5 µg/mL [2]: 0%
- inhibition at 50 µg/mL [3]: 73%
- inhibition at 25 µg/mL [4]: 87%
- inhibition at 100 µg/mL [5]: 100%
- inhibition at 25 µg/mL [6]: 9%
- inhibition at 25 µg/mL [7]: 63%
- inhibition at 100 µg/mL [8]: 100%
- inhibition at 100 µg/mL [9]: 98%
- inhibition at 25 µg/mL [10]: 57%
- inhibition at 100 µg/mL [11]: 45%
- inhibition at 100 µg/mL [12]: 74%
- inhibition at 25 µg/mL [13]: 45%
- inhibition at 6.25 µg/mL [14]: 0%
- inhibition at 100 µg/mL [15]: 100%
- inhibition at 12.5 µg/mL [16]: 34%
- inhibition at 12.5 µg/mL [17]: 24%
- inhibition at 25 µg/mL [18]: 52%
- inhibition at 12.5 µg/mL [19]: 41%
- inhibition at 50 µg/mL [20]: 89%
- inhibition at 12.5 µg/mL [21]: 0%
- inhibition at 6.25 µg/mL [22]: 4%
- inhibition at 6.25 µg/mL [23]: 19%
- inhibition at 6.25 µg/mL [24]: 0%
- inhibition at 50 µg/mL [25]: 87%
- inhibition at 100 µg/mL [26]: 79%
- inhibition at 50 µg/mL [27]: 23%
- inhibition at 25 µg/mL [28]: 53%
- inhibition at 50 µg/mL [29]: 100%
- inhibition at 12.5 µg/mL [31]: 90.5%
- inhibition at 6.25 µg/mL [32]: 12%
- inhibition at 50 µg/mL [33]: 80%
- inhibition at 6.25 µg/mL [34]: 0%
- inhibition at 25 µg/mL [35]: 8%
- inhibition at 12.5 µg/mL [36]: 41%
- inhibition at 50 µg/mL [37]: 75%
- inhibition at 25 µg/mL [38]: 12%
- inhibition at 12.5 µg/mL [39]: 36%
- inhibition at 12.5 µg/mL [40]: 20%

- MIC [30]: > 250 µg/mL
- MIC [41]: 250 µg/mL (≈ 1220 µM)
- MIC [42]: 25 µg/mL (≈ 122 µM)
- MIC [43]: > 250 µg/mL
SMILES: c1ccc(-c2ccc3ccccc3n2)cc1 [2-PHENYLQUINOLINE]
- inhibition at 12.5 µg/mL [1]: 13%
- inhibition at 12.5 µg/mL [2]: 4%
- inhibition at 50 µg/mL [3]: 0%
- inhibition at 25 µg/mL [4]: 33%
- inhibition at 100 µg/mL [5]: 100%
- inhibition at 25 µg/mL [6]: 22%
- inhibition at 25 µg/mL [7]: 0%
- inhibition at 100 µg/mL [8]: 74%
- inhibition at 100 µg/mL [9]: 83%
- inhibition at 25 µg/mL [10]: 17%
- inhibition at 100 µg/mL [11]: 50%
- inhibition at 100 µg/mL [12]: 99%
- inhibition at 25 µg/mL [13]: 0%
- inhibition at 6.25 µg/mL [14]: 0%
- inhibition at 100 µg/mL [15]: 67%
- inhibition at 12.5 µg/mL [16]: 0%
- inhibition at 12.5 µg/mL [17]: 21%
- inhibition at 25 µg/mL [18]: 14%
- inhibition at 12.5 µg/mL [19]: 0%
- inhibition at 50 µg/mL [20]: 32%
- inhibition at 12.5 µg/mL [21]: 0%
- inhibition at 6.25 µg/mL [22]: 0%
- inhibition at 6.25 µg/mL [23]: 0%
- inhibition at 6.25 µg/mL [24]: 0%
- inhibition at 50 µg/mL [25]: 77%
- inhibition at 100 µg/mL [26]: 32%
- inhibition at 50 µg/mL [27]: 87%
- inhibition at 25 µg/mL [28]: 35%
- inhibition at 50 µg/mL [29]: 100%
- inhibition at 12.5 µg/mL [31]: 32%
- inhibition at 6.25 µg/mL [32]: 0%
- inhibition at 50 µg/mL [33]: 34%
- inhibition at 6.25 µg/mL [34]: 0%
- inhibition at 25 µg/mL [35]: 35%
- inhibition at 12.5 µg/mL [36]: 0%
- inhibition at 50 µg/mL [37]: 76%
- inhibition at 25 µg/mL [38]: 13%
- inhibition at 12.5 µg/mL [39]: 5%
- inhibition at 12.5 µg/mL [40]: 0%
